Results taken from ChEMBL document CHEMBL3232922, “Discovery and SAR of 6-alkyl-2,4-diaminopyrimidines as histamine H₄ receptor antagonists” (J Med Chem, 2014).
Each block holds one compound with its values, some of them ahead of it. Calls of active or inactive are those of the source. No cut-off for these calls is given here.

Key:
[1] = AUC in Sprague-Dawley rat at 2 mg/kg, iv; format: ADME, organism-based; design: dose 2 mg/kg, route intravenous; details: plasma
[2] = AUC in Sprague-Dawley rat at 10 mg/kg, po; format: ADME, organism-based; design: dose 10 mg/kg, route oral; details: plasma
Canis familiaris [3] = assay: AUC in beagle dog at 2 mg/kg, iv; format: ADME, organism-based, Canis lupus familiaris, Plasma; design: dose 2 mg/kg, route intravenous; details: in vivo
[4] = AUC in beagle dog at 10 mg/kg, po; format: ADME, organism-based, Canis lupus familiaris; design: dose 10 mg/kg, route oral; details: plasma
Rattus norvegicus [5] = assay: Clearance in Sprague-Dawley rat at 2 mg/kg, iv; format: ADME, organism-based; design: dose 2 mg/kg, route intravenous; details: in vivo
Canis familiaris [6] = assay: Clearance in beagle dog at 2 mg/kg, iv; format: ADME, organism-based, Canis lupus familiaris; design: dose 2 mg/kg, route intravenous; details: in vivo
Rattus norvegicus [7] = assay: Volume of distribution at steady state in Sprague-Dawley rat at 2 mg/kg, iv; format: ADME, organism-based; design: dose 2 mg/kg, route intravenous; details: in vivo
[8] = Volume of distribution at steady state in beagle dog at 2 mg/kg, iv; format: ADME, organism-based, Canis lupus familiaris; design: dose 2 mg/kg, route intravenous; details: in vivo, read-out: Vdss
Rattus norvegicus [9] = assay: Half life in Sprague-Dawley rat at 2 mg/kg, iv; format: ADME, organism-based; design: dose 2 mg/kg, route intravenous; details: in vivo
[10] = Half life in Sprague-Dawley rat at 10 mg/kg, po; format: ADME, organism-based; design: dose 10 mg/kg, route oral; details: in vivo
[11] = Half life in beagle dog at 2 mg/kg, iv; format: ADME, organism-based, Canis lupus familiaris; design: dose 2 mg/kg, route intravenous; details: in vivo
[12] = Half life in beagle dog at 10 mg/kg, po; format: ADME, organism-based, Canis lupus familiaris; design: dose 10 mg/kg, route oral; details: in vivo
[13] = Oral bioavailability in Sprague-Dawley rat at 10 mg/kg; format: ADME, organism-based; details: in vivo
[14] = Oral bioavailability in beagle dog at 10 mg/kg; format: ADME, organism-based, Canis lupus familiaris; details: in vivo
Histamine H4 receptor [15] = target: T1, Histamine H4 receptor (Homo sapiens, UniProt Q9H3N8); assay: Displacement of [3H]histamine from human recombinant histamine H4 receptor expressed in SK-N-MC cells after 45 mins by competition binding analysis; format: cell-based
Histamine H4 receptor [16] = target: T1, Histamine H4 receptor; assay: Agonist activity at human H4 receptor; details: read-out: EC50
Histamine H4 receptor [17] = target: T1, Histamine H4 receptor; assay: Antagonist activity at human histamine H4 receptor expressed in SK-N-MC cells assessed as reduction of histamine-induced inhibition of cAMP-mediated beta-galactosidase reporter gene activity treated 10 mins prior to histamine challenge by microplate reader analysis; format: functional, cell-based; details: read-out: pA2 (converted)
Histamine H4 receptor [18] = target: T2, Histamine H4 receptor (Mus musculus, UniProt Q91ZY2); assay: Displacement of [3H]histamine from mouse histamine H4 receptor expressed in SK-N-MC cells after 45 mins by competition binding analysis; format: cell-based
T2 sequence (Q91ZY2 whole entry): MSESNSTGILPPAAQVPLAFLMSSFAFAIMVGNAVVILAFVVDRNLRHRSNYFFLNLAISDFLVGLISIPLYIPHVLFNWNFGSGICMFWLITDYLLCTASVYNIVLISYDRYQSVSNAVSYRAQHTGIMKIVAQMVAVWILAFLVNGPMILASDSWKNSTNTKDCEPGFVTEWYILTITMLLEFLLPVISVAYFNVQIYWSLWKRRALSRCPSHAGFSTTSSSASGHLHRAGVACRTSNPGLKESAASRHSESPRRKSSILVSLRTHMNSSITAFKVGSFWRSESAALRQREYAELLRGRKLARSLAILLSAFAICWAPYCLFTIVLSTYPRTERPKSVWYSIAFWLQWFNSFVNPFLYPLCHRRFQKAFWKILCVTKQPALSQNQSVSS
How it was run: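 Transfected cells expressing the H4 receptor, competition against [3H]histamine. Ki is the geometric mean of at least three independent determinations (each in triplicate), calculated by the Cheng–Prusoff equation.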

Histamine H4 receptor [19] = target: T2, Histamine H4 receptor; assay: Antagonist activity at mouse histamine H4 receptor expressed in SK-N-MC cells assessed as reduction of histamine-induced inhibition of cAMP-mediated beta-galactosidase reporter gene activity treated 10 mins prior to histamine challenge by microplate reader analysis; format: functional, cell-based; details: read-out: pA2 (converted)
Histamine H3 receptor = Histamine H3 receptor (Homo sapiens, UniProt Q9Y5N1); assay: Displacement of [3H]N-alpha-methylhistamine from human recombinant histamine H3 receptor expressed in SK-N-MC cells after 45 mins by competition binding analysis; format: cell-based
Histamine H3 receptor, sequence (Q9Y5N1 whole entry): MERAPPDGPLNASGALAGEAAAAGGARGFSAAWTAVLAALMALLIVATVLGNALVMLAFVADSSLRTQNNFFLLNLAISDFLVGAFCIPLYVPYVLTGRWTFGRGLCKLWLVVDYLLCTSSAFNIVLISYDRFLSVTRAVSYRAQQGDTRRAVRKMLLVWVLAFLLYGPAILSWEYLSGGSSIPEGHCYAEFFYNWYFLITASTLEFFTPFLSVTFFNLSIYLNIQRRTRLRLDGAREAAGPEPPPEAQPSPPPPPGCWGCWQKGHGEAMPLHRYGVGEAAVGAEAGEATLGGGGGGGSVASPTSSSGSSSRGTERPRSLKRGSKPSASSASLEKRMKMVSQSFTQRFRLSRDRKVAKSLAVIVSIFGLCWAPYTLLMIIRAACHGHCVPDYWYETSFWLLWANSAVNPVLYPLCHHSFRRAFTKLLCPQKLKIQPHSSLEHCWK

[20] = Half life in human microsomes; format: ADME, Microsome
[21] = Half life in rat microsomes; format: ADME, Microsome
[22] = target: Voltage-gated inwardly rectifying potassium channel KCNH2 (Homo sapiens, UniProt Q12809); assay: Inhibition of human ERG channel transfected in HEK293 cells assessed as reduction in delayed rectifier current by patch clamp assay; format: cell-based
Voltage-gated inwardly rectifying potassium channel KCNH2, sequence (Q12809 whole entry): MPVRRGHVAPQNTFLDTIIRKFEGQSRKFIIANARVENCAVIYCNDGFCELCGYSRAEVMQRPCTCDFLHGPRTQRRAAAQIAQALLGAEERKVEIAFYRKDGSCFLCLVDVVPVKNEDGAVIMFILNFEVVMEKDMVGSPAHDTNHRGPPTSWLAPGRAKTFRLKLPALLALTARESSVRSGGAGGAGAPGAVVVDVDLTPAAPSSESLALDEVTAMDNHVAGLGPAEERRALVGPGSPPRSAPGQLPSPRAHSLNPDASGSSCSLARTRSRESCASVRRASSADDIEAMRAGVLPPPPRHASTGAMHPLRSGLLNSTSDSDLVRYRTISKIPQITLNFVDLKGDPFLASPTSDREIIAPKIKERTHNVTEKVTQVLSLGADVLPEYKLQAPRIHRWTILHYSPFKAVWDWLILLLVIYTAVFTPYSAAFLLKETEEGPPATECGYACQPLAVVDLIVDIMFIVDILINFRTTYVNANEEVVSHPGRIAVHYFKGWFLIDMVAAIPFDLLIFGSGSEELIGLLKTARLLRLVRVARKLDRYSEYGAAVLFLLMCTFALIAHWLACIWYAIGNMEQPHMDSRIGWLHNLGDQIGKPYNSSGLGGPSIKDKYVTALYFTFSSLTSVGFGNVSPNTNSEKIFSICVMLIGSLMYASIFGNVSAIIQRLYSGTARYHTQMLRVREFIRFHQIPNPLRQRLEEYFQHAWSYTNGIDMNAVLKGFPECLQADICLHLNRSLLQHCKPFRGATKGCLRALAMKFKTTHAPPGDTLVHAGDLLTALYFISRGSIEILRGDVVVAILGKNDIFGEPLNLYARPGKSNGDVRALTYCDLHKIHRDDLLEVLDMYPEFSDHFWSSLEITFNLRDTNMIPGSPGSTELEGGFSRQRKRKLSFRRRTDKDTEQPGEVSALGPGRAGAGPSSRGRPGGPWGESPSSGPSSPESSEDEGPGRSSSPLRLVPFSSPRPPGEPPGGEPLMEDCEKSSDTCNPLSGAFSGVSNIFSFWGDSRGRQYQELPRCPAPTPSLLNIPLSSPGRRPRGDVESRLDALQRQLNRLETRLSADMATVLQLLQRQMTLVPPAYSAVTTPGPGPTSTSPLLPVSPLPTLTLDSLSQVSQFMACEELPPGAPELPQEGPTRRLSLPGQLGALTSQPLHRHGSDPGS
How it was run: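 The delayed rectifier current (IKr) was recorded in hERG-transfected HEK293 cells with the compound at 3 μM.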

hERG (KCNH2) = hERG (KCNH2) (Homo sapiens, UniProt Q12809); assay: Inhibition of human ERG channel transfected in HEK293 cells assessed as reduction in delayed rectifier current at 3 uM by patch clamp assay; format: cell-based; details: HEK293 cells transfected with human ERG channel
hERG (KCNH2), sequence (Q12809 whole entry): as above

Histamine H4 receptor [23] = target: T2, Histamine H4 receptor; assay: Partial agonist activity at mouse histamine H4 receptor
[24] = Permeability from apical to basolateral side in human Caco cells; format: ADME, cell-based; details: Caco-2, read-out: permeability
[25] = Permeability from basolateral to apical side in human Caco cells; format: ADME, cell-based; details: Caco-2, read-out: permeability
[26] = Half life in rat at 2 mg/kg, iv; format: ADME, organism-based; design: dose 2 mg/kg, route intravenous; details: in vivo
[27] = AUC in rat at 2 mg/kg, iv; format: ADME, organism-based; design: dose 2 mg/kg, route intravenous; details: plasma
[28] = Clearance in rat at 2 mg/kg, iv; format: ADME, organism-based; design: dose 2 mg/kg, route intravenous; details: in vivo
[29] = Volume of distribution at steady state in rat at 2 mg/kg, iv; format: ADME, organism-based; design: dose 2 mg/kg, route intravenous; details: in vivo, read-out: Vdss
[30] = Oral bioavailability in rat at 10 mg/kg; format: ADME, organism-based; details: in vivo
[31] = Half life in rat at 10 mg/kg, po; format: ADME, organism-based; design: dose 10 mg/kg, route oral; details: in vivo
[32] = Cmax in rat at 10 mg/kg, po; format: ADME, organism-based; design: dose 10 mg/kg, route oral; details: in vivo
[33] = Tmax in Sprague-Dawley rat at 10 mg/kg, po; format: ADME, organism-based; design: dose 10 mg/kg, route oral; details: in vivo
[34] = Tmax in beagle dog at 10 mg/kg, po; format: ADME, organism-based, Canis lupus familiaris; design: dose 10 mg/kg, route oral; details: in vivo
[35] = Initial plasma concentration in Sprague-Dawley rat at 2 mg/kg, iv; format: ADME, organism-based; design: dose 2 mg/kg, route intravenous
[36] = Cmax in Sprague-Dawley rat at 10 mg/kg, po; format: ADME, organism-based; design: dose 10 mg/kg, route oral; details: in vivo
[37] = Initial plasma concentration in beagle dog at 2 mg/kg, iv; format: ADME, organism-based, Canis lupus familiaris; design: dose 2 mg/kg, route intravenous
[38] = Cmax in beagle dog at 10 mg/kg, po; format: ADME, organism-based, Canis lupus familiaris; design: dose 10 mg/kg, route oral; details: in vivo
[39] = Fraction unbound in human plasma; format: ADME, cell-free
Mus musculus = assay: Antiinflammatory activity in po dosed Balb/c mouse assessed as inhibition of LPS-induced TNF-alpha release at plasma concentration of 62.5 nM administered 30 mins prior to LPS challenge measured after 2 hrs by ELISA; format: functional, organism-based

Compound: Nc1nc(C2CCCC2)cc(N2CCNCC2)n1
AUC [1]: 20.6 µM·h
AUC [2]: 8.2 µM·h
AUC (Canis familiaris [3]): 5.38 µM·h
AUC [4]: 30.8 µM·h
CL (Rattus norvegicus [5]): 0.422 L/h/kg
CL (Canis familiaris [6]): 21.19 L/h/kg
Vdss (Rattus norvegicus [7]): 3.1 L/kg
Vd [8]: 24.4 L/kg
t1/2 (Rattus norvegicus [9]): 2.2 h
half-life [10]: 8.7 h
half-life [11]: 10.8 h
half-life [12]: 9.01 h
bioavailability [13]: 20.7%
bioavailability [14]: 114%
Ki (Histamine H4 receptor [15]): 0.0012 µM
EC50 (Histamine H4 receptor [16]): > 10 µM
Kb (Histamine H4 receptor [17]): 0.000316 µM
Ki (Histamine H4 receptor [18]): 0.02 µM
Kb (Histamine H4 receptor [19]): 0.01 µM
Ki (Histamine H3 receptor): 0.024 µM
half-life [20]: > 1.67 h
half-life [21]: 1.43 h
INH [22]: > 10 µM
inhibition at 3 µM (hERG (KCNH2)): 21%
EC50 (Histamine H4 receptor [23]): 0.0073 µM
Papp A→B [24]: 320 nm/s
Papp B→A [25]: 160 nm/s
half-life [26]: 1.1 h
AUC [27]: 5 µM·h
clearance [28]: 0.63 L/h/kg
Vd [29]: 2.7 L/kg
bioavailability [30]: 20%
half-life [31]: 9 h
Cmax [32]: 0.31 µM
Tmax [33]: 2 h
Tmax [34]: 4 h
C0 [35]: 25 µM
Cmax [36]: 0.6 µM
C0 [37]: 1.76 µM
Cmax [38]: 1.49 µM

Compound: Nc1nc(C2CCCC2)cc(N2C[C@@H]3NCCO[C@@H]3C2)n1 (relative stereo)
Ki (Histamine H4 receptor [15]): 0.52 µM

Compound: Nc1nc(C2CCCC2)cc(N2C[C@H]3CCN[C@H]3C2)n1
Ki (Histamine H4 receptor [15]): 0.0029 µM
EC50 (Histamine H4 receptor [16]): > 10 µM
Kb (Histamine H4 receptor [17]): 0.0001 µM

Compound: Nc1nc(C2CCCC2)cc(N2C[C@H]3CNC[C@H]3C2)n1
Ki (Histamine H4 receptor [15]): 0.328 µM

Compound: Nc1nc(C2CCCC2)cc(N2CCC3(CCCN3)C2)n1 (stereo not drawn)
Ki (Histamine H4 receptor [15]): 0.0112 µM
EC50 (Histamine H4 receptor [16]): > 10 µM
Kb (Histamine H4 receptor [17]): 0.00251 µM

Compound: CN1CCN(c2cc(C3CCCC3)nc(N)n2)CC1
Ki (Histamine H4 receptor [15]): 0.0014 µM
EC50 (Histamine H4 receptor [16]): > 10 µM
Kb (Histamine H4 receptor [17]): 0.000126 µM

Compound: CN[C@@H]1CCN(c2cc(C34CC5CC(CC(C5)C3)C4)nc(N)n2)C1
Ki (Histamine H4 receptor [15]): 0.0017 µM
EC50 (Histamine H4 receptor [16]): > 10 µM
Kb (Histamine H4 receptor [17]): < 0.0001 µM

More lines, main results first:

EC50 (Histamine H4 receptor [16]): > 10 µM
Kb (Histamine H4 receptor [17]): 0.0251 µM
Compound: CN[C@@H]1CCN(c2nc(N)nc3c2CCCC3)C1

Ki (Histamine H4 receptor [15]): 0.0094 µM
EC50 (Histamine H4 receptor [16]): > 10 µM
Kb (Histamine H4 receptor [17]): 0.00501 µM
Compound: CC(C)(C)c1cc(N2CC[C@@H](N)C2)nc(N)n1

Ki (Histamine H4 receptor [15]): 0.005 µM
Compound: Cc1cnc(OCCCCC2CCN(C)CC2)cc1-c1nc2c(C)c(F)ccc2[nH]1

Ki (Histamine H4 receptor [15]): 0.02 µM
Compound: CN1CCN(C(=O)c2cc3c([nH]2)CCCC3)CC1

Ki (Histamine H4 receptor [15]): 0.0023 µM
EC50 (Histamine H4 receptor [16]): > 10 µM
Kb (Histamine H4 receptor [17]): < 0.0001 µM
Compound: CN[C@@H]1CCN(c2cc(C3CCCCC3)nc(N)n2)C1

Ki (Histamine H4 receptor [15]): 0.005 µM
Compound: CN1CCN(c2ncnc3c2oc2ccc(Cl)cc23)CC1

Ki (Histamine H4 receptor [15]): 0.0055 µM
EC50 (Histamine H4 receptor [16]): 1.3 µM
Kb (Histamine H4 receptor [17]): 0.0251 µM
Compound: Nc1nc(C2CCCC2)cc(N2CC(N)C2)n1

Ki (Histamine H4 receptor [15]): 0.03 µM
EC50 (Histamine H4 receptor [16]): > 10 µM
Kb (Histamine H4 receptor [17]): 0.01 µM
Compound: CN[C@H]1CN(c2cc(C3CCCC3)nc(N)n2)C[C@@H]1O (relative stereo)

Ki (Histamine H4 receptor [15]): 0.0015 µM
EC50 (Histamine H4 receptor [16]): > 10 µM
Kb (Histamine H4 receptor [17]): 0.00398 µM
Compound: CCCCc1cc(N2CC[C@@H](NC)C2)nc(N)n1

EC50 (Histamine H4 receptor [16]): > 10 µM
Kb (Histamine H4 receptor [17]): 0.01 µM
Ki (Histamine H4 receptor [18]): 0.062 µM
Kb (Histamine H4 receptor [19]): 0.0501 µM
Ki (Histamine H3 receptor): 0.67 µM
half-life [20]: > 2 h
half-life [21]: 1.05 h
Papp A→B [24]: 540 nm/s
Papp B→A [25]: 140 nm/s
fraction unbound [39]: 0.26
half-life [26]: 5.3 h
AUC [27]: 11 µM·h
clearance [28]: 0.3 L/h/kg
Vd [29]: 6.3 L/kg
bioavailability [30]: 50%
half-life [31]: 9.7 h
Cmax [32]: 1.5 µM
Compound: CCc1cc(N2CC[C@@H](NC)C2)nc(N)n1
INH [22]: > 10 µM
inhibition (Mus musculus): Active
